Reference: PMC9312093 (ACS Bio & Med Chem Au, 2022)

Biological target: T1, human ERO1α (Homo sapiens, UniProt Q96HE7, C104A/C131A/C166A)
T1 sequence (Q96HE7 22-468 C104A/C131A/C166A): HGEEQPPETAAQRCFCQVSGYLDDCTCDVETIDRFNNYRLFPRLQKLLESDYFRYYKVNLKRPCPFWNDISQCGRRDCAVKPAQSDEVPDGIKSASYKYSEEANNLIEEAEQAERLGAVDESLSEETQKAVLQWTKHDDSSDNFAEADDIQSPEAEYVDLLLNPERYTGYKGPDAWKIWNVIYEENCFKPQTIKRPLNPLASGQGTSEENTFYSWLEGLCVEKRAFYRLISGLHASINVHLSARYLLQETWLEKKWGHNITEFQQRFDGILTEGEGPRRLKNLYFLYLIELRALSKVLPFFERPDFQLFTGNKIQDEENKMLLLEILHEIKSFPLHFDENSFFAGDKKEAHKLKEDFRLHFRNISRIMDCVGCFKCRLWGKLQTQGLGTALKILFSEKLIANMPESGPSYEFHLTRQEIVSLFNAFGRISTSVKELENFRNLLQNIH
Test: Recombinant ERO1α enzyme assay
Type: biochemical
Conditions: up to 200 µM; FAD covalent modifiers
Procedure, shortened: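 Hyperactive human ERO1α (a.a. 22-468, C104A/C131A/C166A) and human PDI (a.a. 18-479) were used, each at 0.0625 mg/mL, with rising test compound concentrations. Activity was quantified by Amplex Red. Data are mean ± S.D. of 3 independent experiments, each run in triplicate.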

`N[C@@H]1C[C@H]1c1ccccc1` (racemic) [tranylcypromine] was tested, and the “inhibition of ERO1α activity, concentration-response” value was “did not inhibit”.
